These results are taken from ChEMBL document CHEMBL3580547, “Novel Pyrazole Derivatives Effectively Inhibit Osteoclastogenesis, a Potential Target for Treating Osteoporosis” (J Med Chem, 2015).

Series [1] is described as follows: cells. Conditions: Rattus norvegicus, Sprague-Dawley, Osteoclast, 120 h, read-out: INH.
Series [2] has as its system Osteoclast. Conditions: Rattus norvegicus, Sprague-Dawley, 10 uM.
In series [3] the test system is Osteoclast. In words: Antiosteoclastogenic activity in Sprague-Dawley rat bone marrow-derived preosteoclasts assessed as inhibition of RANKL/M-CSF-induced osteoclast formation treated on day 1 measured over day 1 to day 3 by TRAP staining. Format: functional, cell-based. The gist of the method: (§1)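 Rat bone-marrow preosteoclasts were cultured with RANKL 50 ng/mL and M-CSF 20 ng/mL. Compound (10 μM) was added during defined day windows, with days 3−5 taken as the late phase. Osteoclasts were scored by TRAP staining as TRAP-positive cells with ≥3 nuclei (N = 3).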

The subject of series [4] is Osteoclast. In words: Antiosteoclastogenic activity in Sprague-Dawley rat bone marrow-derived preosteoclasts assessed as inhibition of RANKL/M-CSF-induced osteoclast formation treated on day 3 post RANKL/M-CSF induction measured over day 3 to day 5 by TRAP staining. Format: functional, cell-based. The gist of the method:
as §1

Series [5] can be described thus: Cytotoxicity against Sprague-Dawley rat bone marrow-derived preosteoclasts assessed as cell viability at 10 uM incubated for 5 days measured on day 8 by MTT assay in presence of M-CSF. It counts as cell-based. Conditions: osteoclast, 120 h. The gist of the method: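 Nonadherent bone-marrow preosteoclasts were seeded at 10⁶ cells/well with M-CSF 20 ng/mL for 3 days, then treated with compound for another 5 days. After washing, cells were given MTT at 0.5 mg/mL in α-MEM for 60 min at 37 °C. Formazan was dissolved in DMSO and absorbance read at 550 nm.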

The subject of series [6] is Osteoclast. In words: Antiresorptive activity in RANKL/M-CSF-stimulated Sprague-Dawley rat bone marrow-derived preosteoclasts assessed as inhibition of osteoclast resorption area at 10 uM treated for 3 days post 5 days RANKL/M-CSF stimulation measured on day 8 by inverted microscopic analysis. Format: functional. The gist of the method:
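Rat bone-marrow preosteoclasts were seeded at 10⁶ cells/well on resorbable assay plates with RANKL 50 ng/mL and M-CSF 20 ng/mL for 5 days. Both factors were then removed and compound was added for another 3 days. Cells were stripped with 1 N NaOH, and resorbed areas were photographed under an inverted microscope and quantified by image analysis.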

Series [7] concerns Osteoclast. In words: Effect on osteoclast formation from RANKL/M-CSF-stimulated Sprague-Dawley rat bone marrow-derived preosteoclasts at 10 uM treated for 3 days post 5 days RANKL/M-CSF stimulation measured on day 8 by inverted microscopic analysis relative to control. Format: functional, cell-based.
Series [8] concerns the target T1, Tumor necrosis factor ligand superfamily member 11 (Mus musculus) (UniProt O35235).
T1 sequence (whole entry): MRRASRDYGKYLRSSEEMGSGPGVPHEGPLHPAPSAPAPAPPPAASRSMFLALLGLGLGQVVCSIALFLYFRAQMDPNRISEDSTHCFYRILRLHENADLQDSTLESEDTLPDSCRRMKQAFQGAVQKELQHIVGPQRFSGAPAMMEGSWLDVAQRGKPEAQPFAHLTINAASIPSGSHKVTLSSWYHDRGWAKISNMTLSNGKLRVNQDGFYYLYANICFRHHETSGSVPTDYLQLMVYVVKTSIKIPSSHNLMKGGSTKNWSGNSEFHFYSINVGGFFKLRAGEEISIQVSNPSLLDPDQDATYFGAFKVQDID
Put plainly: Antiosteoclastogenic activity in ICR mouse bone marrow-derived preosteoclasts assessed as inhibition of RANKL/M-CSF-induced osteoclast formation at 10 uM after 5 days by TRAP staining. Format: functional, cell-based. The gist of the method:
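They were plated at 10⁶ cells/well with RANKL (50 ng/mL), M-CSF (20 ng/mL) and compound for 5 days. Cells were fixed in 4% paraformaldehyde and TRAP-stained for 1 h at 37 °C. TRAP-positive cells with ≥3 nuclei were counted as osteoclasts.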

Series [9] is described as follows: Cytotoxicity against cranium-derived preosteoblasts (unknown origin) assessed as inhibition of bone mineralized nodule formation after 2 weeks by alizarin red staining assay in presence of beta-glycerophosphate and L-ascorbic acid. It counts as cell-based. Conditions: osteoblast, 336 h. The gist of the method:
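Cranium-derived preosteoblasts were grown in α-MEM with 10% FBS. Mineralisation was induced with 10 mM β-glycerophosphate and 50 μg/mL L-ascorbic acid, with or without compound, for 2 weeks. Cells were fixed in ice-cold 75% ethanol for 30 min and stained with 40 mM alizarin red (pH 4.2). Stain was quantified at 550 nm against a standard curve.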

Series [10] is described as follows: Cytotoxicity against cranium-derived preosteoblasts (unknown origin) assessed as effect on cell viability after 24 hrs by MTT assay. Format: cell-based. Conditions: osteoblast. The gist of the method: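 Osteoblasts were plated for 24 h, then exposed to compound for another 24 h. Viability was measured by MTT at 0.5 mg/mL in α-MEM for 60 min at 37 °C, with DMSO solubilisation and absorbance at 550 nm.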

Series [11] concerns RAW264.7. Put plainly: Inhibition of osteoclast formation in mouse RAW264.7 cells. Format: functional, cell-based.
For series [12], the target named is T1, Tumor necrosis factor ligand superfamily member 11 (Mus musculus). Put plainly: Inhibition of RANKL-induced IKK phosphorylation in mouse RAW264.7 cells at 10 uM preincubated for 2 hrs followed by RANKL induction measured over 60 mins by Western blot analysis. Format: cell-based. The gist of the method:
(§2)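 Confluent RAW264.7 cells were pretreated with compound (10 μM) for 2 h, then stimulated with RANKL 50 ng/mL for various times. Lysates (30 μg protein per lane) were run on 10% SDS gels and transferred to PVDF. Blots were probed overnight at 4 °C with antibodies to phospho- and total IKKα/β and p65, with actin as control, followed by HRP secondary antibodies.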
(A western blot detects proteins with antibodies after separation by electrophoresis.)

For series [13], the target named is Transcription factor p65 (Mus musculus) (UniProt Q04207). Put plainly: Inhibition of RANKL-induced P65 phosphorylation in mouse RAW264.7 cells at 10 uM preincubated for 2 hrs followed by RANKL induction measured over 60 mins by Western blot analysis. It counts as cell-based. The gist of the method: as §2
Sequence of Transcription factor p65 (Mus musculus) (Q04207 whole entry): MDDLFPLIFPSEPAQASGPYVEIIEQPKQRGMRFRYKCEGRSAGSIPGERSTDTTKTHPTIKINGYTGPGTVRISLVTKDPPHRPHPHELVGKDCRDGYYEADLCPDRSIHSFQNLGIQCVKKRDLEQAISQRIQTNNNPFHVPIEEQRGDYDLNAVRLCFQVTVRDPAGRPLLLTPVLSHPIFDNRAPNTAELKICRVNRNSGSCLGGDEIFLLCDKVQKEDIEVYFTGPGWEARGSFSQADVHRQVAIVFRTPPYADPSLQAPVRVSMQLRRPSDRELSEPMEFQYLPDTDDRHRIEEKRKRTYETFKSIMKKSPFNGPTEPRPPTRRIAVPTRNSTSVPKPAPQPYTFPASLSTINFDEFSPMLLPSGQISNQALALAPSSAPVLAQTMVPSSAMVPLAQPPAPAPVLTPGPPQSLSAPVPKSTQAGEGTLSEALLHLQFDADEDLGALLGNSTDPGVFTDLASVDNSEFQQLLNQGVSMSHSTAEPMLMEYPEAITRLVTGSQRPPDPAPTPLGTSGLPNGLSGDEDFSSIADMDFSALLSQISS
The test system of series [14] is Mus musculus. In words: Antiosteoporosis activity in ovariectomized ICR mouse assessed as inhibition of ovariectomy-induced reduction of trabecular bone volume relative to tissue volume at 10 mg/kg, sc administered for 5 days/week for 30 days measured on day 30 by microcomputed tomographic analysis. Format: functional, organism-based. Conditions: Trabecula. The gist of the method: (§3)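 Female ICR mice (12 weeks old) were bilaterally ovariectomized or sham-operated. Starting 2 days post-surgery, they were dosed s.c. at 10 mg/kg, 5 days/week, or given vehicle for 30 days. Tibiae were fixed in 4% paraformaldehyde and scanned by μCT. BV/TV, Tb.N and Tb.Th were quantified 0.5−1.5 mm distal to the proximal growth plate.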

Series [15] has as its system Mus musculus. Put plainly: Antiosteoporosis activity in ovariectomized ICR mouse assessed as inhibition of ovariectomy-induced reduction of trabecular bone number at 10 mg/kg, sc administered for 5 days/week for 30 days measured on day 30 by microcomputed tomographic analysis. Format: functional, organism-based. Conditions: Trabecula. The gist of the method:
as §3

Series [16] has as its system Mus musculus. Put plainly: Antiosteoporosis activity in ovariectomized ICR mouse assessed as inhibition of ovariectomy-induced reduction of trabecular thickness at 10 mg/kg, sc administered for 5 days/week for 30 days measured on day 30 by microcomputed tomographic analysis. It counts as functional, organism-based. Conditions: Trabecula. The gist of the method:
as §3

For series [17], the system named is Mus musculus. Put plainly: Antiosteoporosis activity in ovariectomized ICR mouse assessed as inhibition of ovariectomy-induced reduction of trabecular bone number at 10 mg/kg, sc administered for 5 days/week for 30 days measured on day 30 by Hematoxylin and eosin staining. It counts as functional, organism-based. Conditions: Trabecula. The gist of the method:
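Ovariectomized or sham-operated female ICR mice were dosed s.c. at 10 mg/kg, 5 days/week, for 30 days. Tibiae taken on day 30 were fixed in 4% paraformaldehyde at 4 °C for 48 h and decalcified in 10% Na2EDTA at 4 °C for 14 days. They were then paraffin-embedded, cut longitudinally at 4 μm and stained with hematoxylin−eosin.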

Series [18] has as its system Mus musculus. Put plainly: Antiosteoporosis activity in ovariectomized ICR mouse assessed as inhibition of ovariectomy-induced C-terminal telopeptides of type-1 collagen level in serum at 10 mg/kg, sc administered for 5 days/week for 30 days measured on day 30 by enzyme immunoassay. Format: functional, organism-based. The gist of the method: (§4)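 Twelve-week-old female ICR mice were bilaterally ovariectomized under isoflurane, with sham-operated controls. From 2 days after surgery, mice received s.c. compound or vehicle 5 days/week for 30 days. On day 30, serum was prepared by centrifugation at 1500g for 15 min. CTx was measured with a RatLaps EIA (N = 8) and osteocalcin with a Rat-MID osteocalcin EIA (N = 9).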

In series [19] the test system is Mus musculus. In words: Antiosteoporosis activity in ovariectomized ICR mouse assessed as inhibition of ovariectomy-induced osteocalcin level in serum at 10 mg/kg, sc administered for 5 days/week for 30 days measured on day 30 by enzyme immunoassay. Format: functional, organism-based. The gist of the method: as §4

Calls of active or inactive are those of the source. The rule behind the calls is not given here.

Regarding `CON(C)C(=O)c1ccc(-c2nn(Cc3ccccc3)c3ccccc23)o1`, the inhibition at 10 µM in [1] was 20%.
`CC(=O)OCc1ccc(-c2nn(Cc3ccccc3)c3ccccc23)o1`: the inhibition at 10 µM in series [1] was determined as 20%.
`CC(=O)c1ccc(-c2nn(Cc3ccccc3)c3ccccc23)o1`: the inhibition at 10 µM in series [1] was 20%.
Regarding `NCCCC(O)(P(=O)(O)O)P(=O)(O)O`, in series [2], the inhibition entry is “Active”.
As for `O=C(O)c1ccc(-c2nn(Cc3ccccc3)c3ccccc23)o1`, the inhibition at 10 µM in [1] was 20%.
As to `CN(C)CCOC(=O)c1ccc(-c2nn(Cc3ccccc3)c3ccccc23)o1`, the inhibition result in series [3] and in series [4] was “Dose-dependent effect” throughout. The Activity entry in series [5], in series [9] and in [10] was “Non-toxic” in each case. Besides, the inhibition at 10 µM in series [6] is over 75%; in series [1] it was over 90%. In addition, in series [7], the result was inactive. In addition, the inhibition entry in series [8], in series [11], in series [12], in series [13], in [14] and in series [15] was “Active” throughout. Besides, the inhibition result in series [16], in series [17], in [18] and in [19] was “Active” throughout.
`OCCc1ccc(-c2nn(Cc3ccccc3)c3ccccc23)o1`: the inhibition at 10 µM in [1] stood at 20%.
In the case of `CC(C)(C)C(=O)OCc1ccc(-c2nn(Cc3ccccc3)c3ccccc23)o1`, in series [1], the inhibition at 10 µM came out at 20%.
